Assay results: ChEMBL document CHEMBL2157989, “Synthesis and biological evaluation of antibody conjugates of phosphate prodrugs of cytotoxic DNA alkylators for the targeted treatment of cancer” (J Med Chem, 2012)
Values after ≈ are worked out from the molar mass of the structure shown. Each block holds one compound with its values, some of them ahead of it. Active and inactive are the calls of the source. The calls are words filed in the database; no cut-off is given here.

Legend:
[1] = Solubility in dichloromethane at 1.5 mg sonicated for 45 mins followed by centrifugation for 45 mins by UV/Vis spectroscopy; type: physicochemical; conditions: 0.75 h
[2] = Prodrug activation assessed as enzyme-mediated compound dephosphorylation in presence of bovine semen prostatic acid phosphatase P3147 at pH 7.4 by HPLC; conditions: cattle, isolated protein
[3] = Solubility in toluene at 1.5 mg sonicated for 45 mins followed by centrifugation for 45 mins by UV/Vis spectroscopy; type: physicochemical; conditions: 0.75 h
How it was run: (§1)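 Solid compound (~1.5 mg) in the stated solvent was sonicated 45 min, then centrifuged at 1400g for 45 min. The supernatant concentration was read by UV/vis at 340 nm, using ε = 41500 M⁻¹ cm⁻¹ for the free phenols and 34500 M⁻¹ cm⁻¹ for the phosphate prodrugs (pH 7.0 values).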

[4] = Solubility in DMA at 1.5 mg sonicated for 45 mins followed by centrifugation for 45 mins by UV/Vis spectroscopy; type: physicochemical; conditions: 0.75 h; how it was run: as §1
[5] = Solubility in ethanol at 1.5 mg sonicated for 45 mins followed by centrifugation for 45 mins by UV/Vis spectroscopy; type: physicochemical; conditions: 0.75 h; how it was run: as §1
[6] = Solubility in water containing 5% DMSO at 1.5 mg sonicated for 45 mins followed by centrifugation for 45 mins by UV/Vis spectroscopy; type: physicochemical; conditions: 0.75 h
[7] = Solubility in DMF at 1.5 mg sonicated for 45 mins followed by centrifugation for 45 mins by UV/Vis spectroscopy; type: physicochemical; conditions: 0.75 h; how it was run: as §1
[8] = Prodrug activation assessed as enzyme-mediated compound dephosphorylation in presence of porcine intestine mucosa alkaline phosphatase P4002 at pH 7.4 by HPLC; conditions: pig, isolated protein
[9] = Solubility in water containing 5% DMA at 1.5 mg sonicated for 45 mins followed by centrifugation for 45 mins by UV/Vis spectroscopy; type: physicochemical; conditions: 0.75 h
[10] = Solubility in water containing 5% THF at 1.5 mg sonicated for 45 mins followed by centrifugation for 45 mins by UV/Vis spectroscopy; type: physicochemical; conditions: 0.75 h
[11] = Prodrug activation assessed as enzyme-mediated compound dephosphorylation in presence of porcine kidney alkaline phosphatase P4439 at pH 7.4 by HPLC; conditions: pig, isolated protein
[12] = Solubility in DMSO at 1.5 mg sonicated for 45 mins followed by centrifugation for 45 mins by UV/Vis spectroscopy; type: physicochemical; conditions: 0.75 h; how it was run: as §1
[13] = Solubility in water containing 5% dioxane at 1.5 mg sonicated for 45 mins followed by centrifugation for 45 mins by UV/Vis spectroscopy; type: physicochemical; conditions: 0.75 h
[14] = Prodrug activation assessed as enzyme-mediated compound dephosphorylation in presence of rabbit intestine alkaline phosphatase P2256 at pH 7.4 by HPLC; conditions: isolated protein
[15] = Solubility in water containing 5% acetone at 1.5 mg sonicated for 45 mins followed by centrifugation for 45 mins by UV/Vis spectroscopy; type: physicochemical; conditions: 0.75 h
[16] = Prodrug activation assessed as enzyme-mediated compound dephosphorylation in presence of calf intestine alkaline phosphatase P7923 at pH 7.4 by HPLC; conditions: cattle, isolated protein
[17] = Prodrug activation assessed as enzyme-mediated compound dephosphorylation in presence of human semen prostatic acid phosphatase P1649 at pH 7.4 by HPLC; conditions: isolated protein
Ramos [18] = assay: Antitumor activity against human Ramos cells xenografted in CB17 SCID mouse assessed as reduction in tumor growth rate at 75 ug/kg, iv dosed as qdx5 regime starting 7 days post xenograft; type: functional, organism-based
How it was run: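 Female CB 17 SCID mice, five weeks old, were given Ramos cells subcutaneously under the right shoulder (5 × 10⁶ cells/mouse in 0.1 mL serum-free medium). Tumors grew 7 days to about 100 mm³. Mice were randomized, six per group. Dosing was 75 μg/kg (drug basis) qd ×5, given intravenously, with phosphate-buffered saline as vehicle control. Tumors were measured in three dimensions twice weekly, with volume = ½(l×w×h); body weight was also taken twice weekly.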

[19] = Prodrug activation assessed as enzyme-mediated compound dephosphorylation in presence of bovine kidney alkaline phosphatase P4653 at pH 7.4 by HPLC; conditions: cattle, isolated protein
[20] = Prodrug activation assessed as enzyme-mediated compound dephosphorylation in presence of bovine alkaline phosphatase P8361 at pH 7.4 by HPLC; conditions: cattle, isolated protein
[21] = Solubility in ethyl acetate at 1.5 mg sonicated for 45 mins followed by centrifugation for 45 mins by UV/Vis spectroscopy; type: physicochemical; conditions: 0.75 h; how it was run: as §1
[22] = Prodrug activation assessed as enzyme-mediated compound dephosphorylation in presence of bovine intestinal mucosa alkaline phosphatase P7640 at pH 7.4 by HPLC; conditions: cattle, isolated protein
[23] = Prodrug activation assessed as enzyme-mediated compound dephosphorylation in presence of calf intestine mucosa alkaline phosphatase P79390 at pH 7.4 by HPLC; conditions: cattle, isolated protein
[24] = Solubility in water at 1.5 mg sonicated for 45 mins followed by centrifugation for 45 mins by UV/Vis spectroscopy; type: physicochemical; conditions: 0.75 h; how it was run: as §1
[25] = Prodrug activation assessed as enzyme-mediated compound dephosphorylation in presence of wheat germ acid phosphatase Sigma P3627 at pH 7.4 by HPLC; conditions: isolated protein
[26] = Stability of the compound in 5 % DMA assessed as cyclopropyl ring formation incubated for 1 yr at room temperature at pH 7 by HPLC analysis; type: physicochemical; conditions: buffer, pH 7, 8766 h
How it was run: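 Phosphate prodrug is stored for one year at room temperature in phosphate buffer containing 5% DMA at pH ~7. Conversion to the ring-closed cyclopropyl form is monitored by HPLC.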

[27] = Solubility in methanol at 1.5 mg sonicated for 45 mins followed by centrifugation for 45 mins by UV/Vis spectroscopy; type: physicochemical; conditions: 0.75 h; how it was run: as §1
[28] = Solubility in hexane at 1.5 mg sonicated for 45 mins followed by centrifugation for 45 mins by UV/Vis spectroscopy; type: physicochemical; conditions: 0.75 h; how it was run: as §1
[29] = Solubility in water containing 5% DMF at 1.5 mg sonicated for 45 mins followed by centrifugation for 45 mins by UV/Vis spectroscopy; type: physicochemical; conditions: 0.75 h
[30] = Prodrug activation assessed as enzyme-mediated compound dephosphorylation in presence of human placenta alkaline phosphatase from P3895 at pH 7.4 by HPLC; conditions: isolated protein
[31] = Solubility in chloroform at 1.5 mg sonicated for 45 mins followed by centrifugation for 45 mins by UV/Vis spectroscopy; type: physicochemical; conditions: 0.75 h; how it was run: as §1
[32] = Prodrug activation assessed as enzyme-mediated compound dephosphorylation in presence of canine intestine alkaline phosphatase P8639 at pH 7.4 by HPLC; conditions: dog, isolated protein
[33] = Prodrug activation assessed as enzyme-mediated compound dephosphorylation in presence of bovine liver alkaline phosphatase P7034 at pH 7.4 by HPLC; conditions: cattle, isolated protein
[34] = Solubility in THF at 1.5 mg sonicated for 45 mins followed by centrifugation for 45 mins by UV/Vis spectroscopy; type: physicochemical; conditions: 0.75 h
[35] = Solubility of the compound in 5% DMA and 95% buffer at pH 7 at 1.5 mg sonicated for 45 mins followed by centrifugation for 45 mins by UV/Vis spectroscopy; type: physicochemical
How it was run: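 For buffers with 5% or less DMA, a 50 mM stock of compound in DMA is diluted 20–100 times into pH 7.0 buffer. It is then sonicated for 45 min and centrifuged at 1400g for 45 min. Supernatant is quantified by UV/vis at 340 nm, with ε of 41500 (DC1–SR₂ compounds) or 34500 M⁻¹ cm⁻¹ (phosphate prodrugs).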

[36] = Cytotoxicity against human NAMALWA cells assessed as cell survival after 72 hrs by clonogenic assay; type: functional, cell-based; conditions: NAMALVA
How it was run: (§2)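 Cells were kept in RPMI 1640 with 10% heat-inactivated FBS at 37 °C and 6% CO₂. They were plated at 1000–5000 cells/well and exposed to 0–3 nM test agent for 72 h. Medium was then replaced and colonies grew for 7–10 days in total after plating. Colonies were fixed and stained with 0.2% crystal violet in 10% formalin/PBS, then counted. Surviving fraction = colonies in treated wells / colonies in control wells; IC₅₀ was taken from this.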

[37] = Solubility of the compound in 100% buffer at pH 7 at 1.5 mg sonicated for 45 mins followed by centrifugation for 45 mins by UV/Vis spectroscopy; type: physicochemical
[38] = Solubility of the compound in 20% DMA and 80% buffer at pH 7 at 1.5 mg sonicated for 45 mins followed by centrifugation for 45 mins by UV/Vis spectroscopy; type: physicochemical
How it was run: (§3)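 About 1.5 mg of compound is sonicated for 45 min in pH 7.0 buffer containing 10% or 20% DMA, then centrifuged at 1400g for 45 min. Supernatant concentration is read by UV/vis at 340 nm. ε at pH 7.0 is 41500 M⁻¹ cm⁻¹ for DC1–SR₂ compounds and 34500 M⁻¹ cm⁻¹ for phosphate prodrugs.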

[39] = Solubility in acetone at 1.5 mg sonicated for 45 mins followed by centrifugation for 45 mins by UV/Vis spectroscopy; type: physicochemical; conditions: 0.75 h
HL-60 = assay: Cytotoxicity against human HL60 cells assessed as cell survival after 72 hrs by clonogenic assay; type: functional, cell-based; conditions: HL-60, 72 h; how it was run: as §2
COLO 205 = assay: Cytotoxicity against human COLO205 cells assessed as cell survival after 72 hrs by clonogenic assay; type: functional, cell-based; conditions: COLO 205, 72 h; how it was run: as §2
[40] = Solubility of the compound in 10% DMA and 90% buffer at pH 7 at 1.5 mg sonicated for 45 mins followed by centrifugation for 45 mins by UV/Vis spectroscopy; type: physicochemical; how it was run: as §3
[41] = Solubility in dioxane at 1.5 mg sonicated for 45 mins followed by centrifugation for 45 mins by UV/Vis spectroscopy; type: physicochemical; conditions: 0.75 h
Ramos [42] = assay: Cytotoxicity against human Ramos cells assessed as cell survival after 72 hrs by clonogenic assay; type: functional, cell-based; how it was run: as §2

solubility [1]: Insoluble | Drug metabolism [2]: Active | solubility [3]: Insoluble | solubility [4]: soluble | solubility [5]: Insoluble | solubility [6]: soluble | solubility [7]: soluble | Drug metabolism [8]: Active | solubility [9]: soluble | solubility [10]: soluble | Drug metabolism [11]: Active | solubility [12]: soluble | solubility [13]: soluble | Drug metabolism [14]: Active | solubility [15]: soluble | Drug metabolism [16]: Active | Drug metabolism [17]: Active | Drug metabolism [19]: Active | Drug metabolism [20]: Active | solubility [21]: Insoluble | Drug metabolism [22]: Active | Drug metabolism [23]: Active | solubility [24]: Insoluble | Drug metabolism [25]: Active | Drug degradation [26]: 3% | solubility [27]: Insoluble | solubility [28]: Insoluble | solubility [29]: soluble | Drug metabolism [30]: Active | solubility [31]: Insoluble | Drug metabolism [32]: Active | Drug metabolism [33]: Active
SMILES: O=C(CCS)Nc1ccc2[nH]c(C(=O)Nc3ccc4[nH]c(C(=O)N5C[C@@H](CCl)c6c5cc(OP(=O)(O)O)c5ccccc65)cc4c3)cc2c1
Activity (Ramos [18]): inactive

solubility [1]: Insoluble | solubility [34]: soluble | solubility at 0.75 h [35]: < 1 µM | solubility at 0.75 h [37]: < 0.1 µM | solubility [3]: Insoluble | solubility [4]: soluble | solubility [5]: Insoluble | solubility at 0.75 h [38]: 3 µM (≈ 2.05 µg/mL) | solubility [39]: soluble | solubility [7]: soluble | solubility [12]: soluble | solubility at 0.75 h [40]: 1 µM (≈ 0.684 µg/mL) | solubility [21]: Insoluble | solubility [24]: Insoluble | solubility [41]: soluble | solubility [27]: Insoluble | solubility [28]: Insoluble | solubility [31]: Insoluble
SMILES: CSSCCC(=O)Nc1ccc2[nH]c(C(=O)Nc3ccc4[nH]c(C(=O)N5C[C@@H](CCl)c6c5cc(O)c5ccccc65)cc4c3)cc2c1
IC50 [36]: 10 pM | IC50 (HL-60): 32 pM | IC50 (COLO 205): 250 pM | IC50 (Ramos [42]): 22 pM
